# Sampled rows, rich in hits. Any-hit rate of the full collection: about 4.2%.
# Insulin prom up: MIN6 insulin promoter up-regulation; MIN6 insulin promoter-GFP reporter, high-content imaging; hits give high values; z-score at 5 µM; hit rate 0.3% among 190,000; AID 1625;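 active means z-score above 3 at 5 µM with at least 500 cells counted in the well; inconclusive means wells under 500 cells, flagged as cytotoxic or low count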
# Autophagy mod: autophagy modulation, high-content screen | MEF GFP-LC3 puncta imaging; test concentration mostly 10 µM | calls only at 10 µM (by protocol) | hit rate 0.98% among 190,000;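 active means percentage of spot-positive cells more than 3 SD above its plate mean, without a fluorescence outlier flag or 80% toxicity; inconclusive means no clear call, values can overlap the other calls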;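 further: spot-positive cell cutoff set from DMSO-treated cells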
# WT yeast gro inh: growth inhibition of WT yeast, mitochondrial fusion screen. mitochondrial fusion phenotypic screen, WT strain. inhibition, % at 10 µM. hit rate 2.1% among 190,000; in the data active means inhibition above about 58%; tested in S. cerevisiae
# Rad51 HR inh: Rad51 (human) homologous recombination inhibition; inhibition, % at 10 µM; hRad51 DNA strand exchange, fluorescence dequenching; hit rate 0.085% among 200,000; Q06609;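 active means inhibition above 40% at the single screening dose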;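 further: 0% = DMSO control wells and 100% = blanks with heterologous ssDNA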
# Target sequence (Q06609 whole entry, looked up): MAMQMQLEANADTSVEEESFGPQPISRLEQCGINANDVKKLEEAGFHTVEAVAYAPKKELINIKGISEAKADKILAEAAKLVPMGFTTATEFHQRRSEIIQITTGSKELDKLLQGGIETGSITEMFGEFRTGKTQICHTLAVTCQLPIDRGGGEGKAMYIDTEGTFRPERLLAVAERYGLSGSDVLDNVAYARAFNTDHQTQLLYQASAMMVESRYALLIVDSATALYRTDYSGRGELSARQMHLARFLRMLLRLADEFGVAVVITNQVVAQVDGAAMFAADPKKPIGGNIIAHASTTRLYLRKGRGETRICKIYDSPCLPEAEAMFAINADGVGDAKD
#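 material = hRad51 filaments on single-stranded DNA | reagent = Donor/quencher-labelled 47-bp dsDNA substrate | compound = 10 µM final, single point | schedule = strand-exchange reaction 15 min at room temperature | measured by = fluorescein emission 520 nm, excitation 485 nm | read-out basis = % inhibition versus plate control and blank means | benchmarks = plate controls and plate blanks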
# SKKanGAS inh: inhibitors of SKKanGAS S. pyogenes growth in kanamycin (SK-promoter or general growth effect); BacTiter-Glo, 6 h; inhibition, % at 7.5 µM; hit rate 1.3% among 300,000; AID 1662;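 active means mean replicate score, as percent of positive control median, at least 50; inconclusive means mean below 50 but one replicate at or above 50; inactive means mean and every replicate below 50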;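 further: strain carries kanamycin resistance gene driven by streptokinase promoter and grows in 40 µg/ml kanamycin; loss of luminescence reflects streptokinase promoter inhibition or plain growth inhibition; 0% = median of DMSO wells and 100% = positive control at its reference dose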
# Cl transport mod: modulators of human KCC2 chloride dependent transport. Q9H2X9. KCC2 cells, thallium flux FluoZin-2 fluorescence. B-score of Tl+ flux slope (higher = more flux/activation; lower = inhibition) at 10 µM. hit rate 2.2% among 190,000. AID 1456;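 active means thallium flux slope and its plate-corrected score both differing from the plate sample mean at a set confidence after two filtering rounds, in either direction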;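 further: slope of fluorescence scaled to starting intensity during 10 to 20 s after thallium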
# KCC2 secondary: KCC2 (human) modulation, secondary assay; shares compounds with Cl transport mod; HEK293-KCC2, thallium flux, FluoZin2 fluorescence; hits give high values; normalised thallium flux (F/F0 slope) at 10 µM; hit rate 15% among 3,700; AID 1713;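 active means thallium flux slope above the same plate's solvent-only control mean plus 3 SD; inconclusive means the two replicate wells disagree; inactive means no significant difference from solvent-only control wells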
# KCC2 bumet counter: thallium flux despite bumetanide block in KCC2 cells, secondary assay 3. hit rate 49% among 3,700. shares compounds with Cl transport mod. HEK293-KCC2 + bumetanide/ouabain, thallium flux FluoZin2; hits give high values. normalized thallium flux at 10 µM;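 active means thallium entry rate above the same plate's blocked-transporter control wells by more than 3 SD; inconclusive means the two repeat wells disagree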;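 further: raw slope of fluorescence over initial fluorescence between 10 and 20 s after thallium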
# KCC2 sec2: confirmation of human KCC2 transport modulators. shares compounds with Cl transport mod. HEK293-KCC2, thallium flux FluoZin2 fluorescence; actives lie on both sides; F/F0 rise rate, 10–20 s post-thallium. normalized thallium flux at 10 µM. hit rate 23% among 3,700;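 active means thallium flux slope more than 3 SD above or below the plate's solvent-only control mean, mostly below; inconclusive means the two repeat wells disagreed; inactive means no significant shift from solvent-only controls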;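 further: raw slope with 0.1% DMSO as baseline and bumetanide as block control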
# HEK293 Tl flux: acts in parental HEK cells, KCC2 counter-screen. shares compounds with Cl transport mod. HEK293 parental cells, thallium flux FluoZin2, ouabain; baseline-ratio fluorescence slope, 10–20 s after thallium. thallium flux rate (normalised fluorescence) at 10 µM. hit rate 46% among 3,700;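 active means thallium flux rate significantly above the same plate's solvent-only control wells, beyond their mean plus 3 SD; inconclusive means the two replicate wells gave conflicting results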
# KCC2 retest ouab: confirmation of human KCC2 modulators with ouabain. AID 1717. shares compounds with Cl transport mod. HEK293-KCC2, thallium flux FluoZin2 fluorescence; bidirectional: low = inhibitor, high = activator. raw Tl+ flux slope (below DMSO = inhibition, above = activation) at 10 µM. hit rate 48% among 3,700;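 active means thallium flux slope beyond 3 SD from same-plate DMSO control mean in most replicates, usually higher, sometimes lower; inconclusive means repeat tests gave conflicting results; inactive means no significant difference from controls in most replicates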;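 further: slope of initial-normalized fluorescence between seconds 10 and 20 after thallium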
# HEK counter2: parental HEK flux effect, counter-screen 2. hit rate 33% among 3,700. AID 1718. thallium flux slope at 10 µM. HEK293 parental, thallium flux FluoZin-2 fluorescence slope. shares compounds with Cl transport mod;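 active means thallium flux slope above the same plate's solvent-control mean plus 3 SD in both duplicate wells; inconclusive means duplicate wells that disagreed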;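 further: run without ouabain in cells lacking the KCC2 cotransporter; slope of fluorescence scaled to its starting value between 10 and 20 s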
# * = called active by the depositor; i = inactive; ? = inconclusive; . = no result given.
SMILES,Insulin prom up,Autophagy mod,WT yeast gro inh,Rad51 HR inh,SKKanGAS inh,Cl transport mod,KCC2 secondary,KCC2 bumet counter,KCC2 sec2,HEK293 Tl flux,KCC2 retest ouab,HEK counter2
COc1ccc(-c2cc(C(F)(F)F)nc(SCC(=O)NCCCN3CCOCC3)n2)cc1,0.05,i,-3.7,-1.0,-8.8,-0.0166,.,.,.,.,.,.
CN(C)C(=S)NC(=O)c1cccc(Cl)c1,-0.36,i,27.6,5.4,-11.4,21.2*,0.00713,0.0368*,0.0335,0.0251*,0.0356*,0.022*
Cc1cccc(/C=N/n2c(-c3ccco3)n[nH]c2=S)c1,0.43,.,.,.,3.4,17.5*,0.0118*,0.068*,0.0314,0.0164*,0.0404*,0.0113*
O=C(CSC1=NCCS1)Nc1nc2ccccc2s1,.,i,8.1,1.0,-5.3,-1.15,.,.,.,.,.,.
CC(=O)Nc1ccc(Nc2ncnc3c2cnn3-c2ccccc2)cc1,-0.13,i,-3.7,-4.3,-4.0,-0.431,.,.,.,.,.,.
O=C(COC(=O)c1ccccc1NCCO)NNC(=O)c1cccs1,.,.,.,.,-5.7,.,.,.,.,.,.,.
O=C(Nc1ccc([N+](=O)[O-])cc1)N1CCCCC1,-0.04,i,18.2,7.8,-1.1,0.0217,.,.,.,.,.,.
CCc1cc2c(SCc3nc4sc(C(C)=O)c(C)c4c(=O)[nH]3)ncnc2s1,-0.08,.,.,.,20.4,43*,?,0.0555*,0.0523*,0.0432*,0.0529*,0.0404*
Cc1ccc(N2C(=O)CC(Cc3ccc(Cl)cc3)C2=O)cc1 (centres undefined),.,.,.,.,-2.5,.,.,.,.,.,.,.
NC(=O)c1sc(-c2ccsc2)cc1NS(=O)(=O)c1ccc(C(F)(F)F)cc1,0.13,.,.,15.0,11.0,-5.39*,0.00739,0.00605,0.0296,0.00694,0.0118*,0.0107
CCOc1ccc(N(C(C)C(=O)Nc2ccc(OC)cc2)S(C)(=O)=O)cc1 (centres undefined),0.24,i,9.0,0.7,1.3,-5.01*,0.0153,0.00458,0.0285,0.00726,0.015,0.0105
CC(C)c1nnc(NC(=O)c2ccc3c(c2)OCO3)s1,-0.07,i,-3.0,29.1,15.9,0.618,.,.,.,.,.,.
COc1ccc(S(=O)(=O)N(C)CC(=O)O)c2ccccc12,-0.72,i,-16.2,-1.6,-2.6,3.02*,0.00661,0.0048,0.0295,0.00802,0.0185,0.0115
Fc1ccc(/C=N/NC(=S)Nc2ccc(Cl)cc2Cl)cc1,0.56,.,.,7.5,-6.0,7.56*,0.00991,0.0179*,0.0299,0.0117*,0.0287*,?
CCOc1ccc(NS(=O)(=O)c2ccc(NS(=O)(=O)c3ccccc3)cc2)cc1,.,i,4.1,-5.1,-13.9,.,0.00791,0.00629,0.0305,0.00736,?,0.0109
CC(C)N1C(=O)C2C(C(=O)NCc3ccccc3)C3C=CC2(O3)C1C(=O)NC(C)(C)C (centres undefined),0.59,i,1.9,-6.0,0.5,2.8*,0.00935,0.00617,0.0301,0.00771,0.0261,0.0101
CC(=O)c1sc(-c2ccc(F)cc2)cc1NS(=O)(=O)c1ccc(C)cc1,0.02,.,.,-12.0,3.5,9.96*,0.0106,0.00642,0.0358,0.0077,0.0234,0.0104
O=C(Cn1cnc2c(nnn2Cc2ccccc2)c1=O)c1ccccc1,0.32,i,-3.3,.,-14.5,-4.72*,0.00594,0.00484,0.0237*,?,0.0136*,0.0112
CC1CCc2sc(C(=O)N3CCN(c4ncccn4)CC3)cc2C1 (centres undefined),.,.,.,.,7.5,.,.,.,.,.,.,.
O=C(NC1=NCCS1)c1sc2cc(F)ccc2c1Cl,0.71,i,-9.9,7.6,-7.7,-0.298,.,.,.,.,.,.
NS(=O)(=O)c1ccc(CCNC(=S)NC2CCCCC2)cc1,-0.14,.,.,.,1.5,0.914,.,.,.,.,.,.
O=C(c1ccco1)N1CCN(C(=O)c2nn3cccnc3c2Cl)CC1,.,i,5.2,3.0,-2.1,.,.,.,.,.,.,.
CCC(CO)NS(=O)(=O)c1cc(-c2nn(C)c(=O)c3ccccc23)ccc1C (centres undefined),-1.6,i,-1.4,9.0,-5.8,-0.607,.,.,.,.,.,.
Cc1ccc(Nc2nc(N)c([N+](=O)[O-])c(N3CCOCC3)n2)cc1C,-1.61,i,-0.6,-1.5,-0.6,-0.884,.,.,.,.,.,.
CCOc1ccc(OCc2ccc(C(=O)N/N=C(\C)c3ccccn3)cc2)cc1,?,i,5.2,11.0,92.5*,8.98*,0.0106,0.024*,0.0309,0.0294*,0.0298*,?
SMILES,Insulin prom up,Autophagy mod,WT yeast gro inh,Rad51 HR inh,SKKanGAS inh,Cl transport mod,KCC2 secondary,KCC2 bumet counter,KCC2 sec2,HEK293 Tl flux,KCC2 retest ouab,HEK counter2
N#CCc1c(C#N)c(N)nc(N2CCCC(O)C2)c1C#N (centres undefined),0.33,i,-5.0,-0.6,2.3,0.632,.,.,.,.,.,.
COc1ccccc1N1C(=S)N=C(Nc2c(C)cccc2C)C12CCCC2,-0.36,.,.,3.3,3.1,6.18*,0.0106,0.0485*,0.0352,0.0152*,0.0252,0.0123*
O=C(CCOc1ccccc1)Nc1ccnn1C1CCN(CCc2ccccc2)CC1,.,.,.,.,5.9,.,.,.,.,.,.,.
N#Cc1ccccc1Sc1ccccc1C(=O)OCc1nnc(-c2ccccc2)o1,.,i,0.1,-3.7,14.7,-3.79*,?,0.0059,0.0311,0.0102*,?,0.0106
O=C(CSc1nnnn1-c1ccc(Cl)cc1)N1CCc2ccccc2C1,0.39,i,81.2*,-2.6,-9.5,.,0.00559,?,0.0248*,0.00715,?,0.00994
O=C(CCCN1C(=O)c2cccc3cccc(c23)C1=O)N1CCc2ccccc2C1,-0.36,i,0.1,-0.7,5.8,-4.08*,0.0147,?,0.0241*,0.00575*,0.0121*,0.00867
CCOc1ccccc1N(CC(=O)NCC1CCCO1)C(=O)CCC(=O)Nc1nccs1 (centres undefined),.,.,.,.,4.4,.,.,.,.,.,.,.
COc1cccc(CNC(=O)CSc2nc(=O)n(Cc3ccncc3)c3c2CCC3)c1,.,.,.,.,-2.2,.,.,.,.,.,.,.
Cc1cc(C)cc(OC(C)C(=O)Nc2ccccc2C(=O)NCc2cccnc2)c1 (centres undefined),.,.,.,.,-13.9,.,.,.,.,.,.,.
CC1=CC(C)(C)n2c(O)c(C3=NC(=S)NC3=O)c3cc(OC(=O)c4cccc5ccccc45)cc1c32,-1.59,i,32.0,.,7.8,.,.,.,.,.,.,.
